Measured values from different studies.
Protocols differ between the studies behind these lines. In brackets after ≈: the same amount, converted by molar mass.

C#CCON=C1C=CC(=C(C#N)c2ccccc2)C=C1
MFC (Pichia kudriavzevii; microbial killing, broth dilution; ATCC14243; 48 h): 64 µg/mL (≈ 246 µM)

CC1=C(Cc2cn(CCN3CCN(C(=O)OC(C)(C)C)CC3)nn2)C(=O)c2ccccc2C1=O
IC50 (Schistosoma mansoni; parasite growth; 72 h, larva): 1890 nM

C=CC(=O)ON=C1C=CC(=C(C#N)c2ccccc2)C=C1
MFC (Pichia kudriavzevii; microbial killing, broth dilution; ATCC14243; 48 h): 16 µg/mL (≈ 57.9 µM)

CC1=C(Cn2cc([Si](C)(C)C)nn2)C(=O)c2ccccc2C1=O
IC50 (Schistosoma mansoni; parasite growth; 72 h, larva): 1570 nM

O=C(Nc1cccc(Cl)c1)c1ccc(COC(Cn2ccnc2)c2ccc(Cl)cc2Cl)cc1 (centres unmarked)
MIC80 (Pichia kudriavzevii; microbial growth, broth dilution): 0.25 µg/mL (≈ 0.499 µM)

CC(=O)ON=C1C=CC(=C(C#N)c2ccccc2)C=C1
MFC (Pichia kudriavzevii; microbial killing, broth dilution; ATCC14243; 48 h): 16 µg/mL (≈ 60.5 µM)

O=C(Nc1cccc(F)c1)c1ccc(COC(Cn2ccnc2)c2ccc(Cl)cc2Cl)cc1 (centres unmarked)
MIC80 (Pichia kudriavzevii; microbial growth, broth dilution): 0.25 µg/mL (≈ 0.516 µM)

CCON=C1C=CC(=C(C#N)c2ccccc2)C=C1
MIC (Pichia kudriavzevii; microbial growth, broth dilution; ATCC14243; 48 h): 256 µg/mL (≈ 1020 µM)

CC1=C(Cn2ccnc2[N+](=O)[O-])C(=O)c2ccccc2C1=O
IC50 (Schistosoma mansoni; parasite growth; 72 h, larva): 1030 nM

COc1cc(NC(=O)Cn2ccc3ccc(-c4nnc(C)o4)cc32)cc(OC)c1OC
EC50 (Plasmodium knowlesi; parasite growth, SYBR Green; 30 h, blood stage): 200 to 660 nM

Clc1ccc(COC(Cn2ccnc2)c2ccc(Cl)cc2Cl)c(Cl)c1 (centres unmarked)
MIC80 (Pichia kudriavzevii; microbial growth, broth dilution): 0.5 µg/mL (≈ 1.2 µM)

C[C@@H]1[C@H](O)[C@@H](C)/C=C/C=C/C=C/C=C/C=C/C=C/C=C/[C@H](O[C@@H]2O[C@H](C)[C@@H](O)[C@H](N)[C@@H]2O)C[C@@H]2O[C@](O)(C[C@@H](O)C[C@@H](O)[C@H](O)CC[C@@H](O)C[C@@H](O)CC(=O)O[C@H]1C)C[C@H](O)[C@H]2C(=O)O
MIC (Pichia kudriavzevii; microbial growth, broth dilution; ATCC14243; 48 h): 2 µg/mL (≈ 2.16 µM)

OC(Cn1cncn1)(Cn1cncn1)c1ccc(F)cc1F
MIC80 (Pichia kudriavzevii; microbial growth, broth dilution): 16 µg/mL (≈ 52.2 µM)

CC1=C(Cn2cc(CN3CCNCC3)nn2)C(=O)c2ccccc2C1=O
IC50 (Schistosoma mansoni; parasite growth; 72 h, larva): 930 nM

N#CC(=C1C=CC(=NOC(=O)OCc2ccccc2)C=C1)c1ccccc1
MFC (Pichia kudriavzevii; microbial killing, broth dilution; ATCC14243; 48 h): 256 µg/mL (≈ 718 µM)

O=C1/C(=C/c2ccc3ccccc3c2O)NC(=S)N1c1ccccc1
MIC (Fusarium solani; microbial growth, broth dilution): 20 µg/mL (≈ 57.7 µM)

CC1=C(Cc2cn(CCO)nn2)C(=O)c2ccccc2C1=O
IC50 (Schistosoma mansoni; parasite growth; 72 h, larva): 1440 nM

O=C(Nc1ccc(Cl)cc1)c1ccc(COC(Cn2ccnc2)c2ccc(Cl)cc2Cl)cc1 (centres unmarked)
MIC80 (Pichia kudriavzevii; microbial growth, broth dilution): 0.125 µg/mL (≈ 0.25 µM)

CC1=C(Cn2cnc([N+](=O)[O-])n2)C(=O)c2ccccc2C1=O
IC50 (Schistosoma mansoni; parasite growth; 72 h, larva): 860 nM

O=C(Nc1cccc2ccccc12)c1ccc(COC(Cn2ccnc2)c2ccc(Cl)cc2Cl)cc1 (centres unmarked)
MIC80 (Pichia kudriavzevii; microbial growth, broth dilution): 16 µg/mL (≈ 31 µM)

CC1=C(Cn2cc(C(C)(C)O)nn2)C(=O)c2ccccc2C1=O
IC50 (Schistosoma mansoni; parasite growth; 72 h, larva): 1050 nM

O=C(Nc1ccc2cccnc2c1)c1ccc(COC(Cn2ccnc2)c2ccc(Cl)cc2Cl)cc1 (centres unmarked)
MIC80 (Pichia kudriavzevii; microbial growth, broth dilution): 8 µg/mL (≈ 15.5 µM)

C#CCOC(=O)ON=C1C=CC(=C(C#N)c2ccccc2)C=C1
MFC (Pichia kudriavzevii; microbial killing, broth dilution; ATCC14243; 48 h): 32 µg/mL (≈ 105 µM)
